SMILES strings stand for the structures.

By IC50 is commonly meant the concentration that inhibits the measured activity by half.

Common to all, as to format: functional, organism-based
Conditions in all cases: 168 h

The subject of test [1] is Mycobacterium tuberculosis. Briefly: Antimycobacterial activity against INH-resistant Mycobacterium tuberculosis expressing katG+ assessed as bacterial growth inhibition measured after 1 week by MABA assay. The method in brief:
(§1)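 Colonies grown on 7H10+OADC agar at 37 °C, then to mid-log in 7H9+OADC; about 4×10^5 CFU/mL inoculated into 7H9 with escalating compound concentrations. Incubated 37 °C for 1 week, then resazurin (0.6 mM in PBS) mixed 8:5 with 20 % Tween 80 was added and incubated overnight at 37 °C. Fluorescent resorufin read-out gave IC50.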
(In general: The colour change of resazurin is a common sign of viable cells or microbes.)

The test system of test [2] is Mycobacterium tuberculosis. Briefly: Antimycobacterial activity against INH-resistant Mycobacterium tuberculosis expressing inhA+ assessed as bacterial growth inhibition measured after 1 week by MABA assay. The method in brief: as §1
For test [3], the system named is Mycobacterium tuberculosis. Briefly: Antimycobacterial activity against Rifampicin-resistant Mycobacterium tuberculosis expressing rpoB+ assessed as bacterial growth inhibition measured after 1 week by MABA assay. The method in brief: as §1

In the case of `[O-][n+]1c2cccc(O)c2[n+]([O-])c2cccc(O)c21`, the IC50 in test [1] was determined as 70 nM.

Regarding `COc1cccc2c1[n+]([O-])c1cccc(O)c1[n+]2[O-]`, the IC50 in test [2], in test [3] and in test [1] was 62.5 nM in each case.

Take `[O-][n+]1c2ccccc2[n+]([O-])c2c(O)cccc21`: in test [1], the IC50 was 50 nM.

Turning to `CCOCOc1cc(OC)c2c(c1)[n+]([O-])c1ccccc1[n+]2[O-]`, the IC50 in test [2] stood at 31.2 nM; in test [3] it was 31.2 nM; in test [1], 62.5 nM.

For `[O-][n+]1c2ccccc2[n+]([O-])c2c(O)cc(O)cc21`, the IC50 in test [2] worked out at 125 nM; in test [3], 1000 nM; in test [1], 500 nM.

As to `COc1cc(O)c2c(c1)[n+]([O-])c1ccccc1[n+]2[O-]`, the half-inhibitory concentration (IC50) in test [2] amounted to 16 nM; in test [3], 62.5 nM; in test [1] it was 62.5 nM.

On to `CCOC(=O)COc1cc(O)c2c(c1)[n+]([O-])c1ccccc1[n+]2[O-]`, for which the IC50 in test [2] was found to be 62.5 nM; in test [3], 250 nM; in test [1], 250 nM.

With `CCOC(=O)COc1cc(OC)c2c(c1)[n+]([O-])c1ccccc1[n+]2[O-]`, the IC50 in test [2], in test [3] and in test [1] was 250 nM in each case.

For `CC(=O)Oc1cc(O)c2c(c1)[n+]([O-])c1ccccc1[n+]2[O-]`, the IC50 in test [2] is 500 nM; in test [3], 1000 nM; in test [1] it was 1000 nM.

`CCOc1cc(O)c2c(c1)[n+]([O-])c1ccccc1[n+]2[O-]`: the IC50 in test [2] is 4 nM; in test [3] it was 62.5 nM; in test [1] it was 62.5 nM.

For `COc1cccc2c1[n+]([O-])c1ccccc1[n+]2[O-]`, the IC50 in test [2], in test [3] and in test [1] was 125 nM in each case.

For the compound `COc1cc(OC(C)=O)c2c(c1)[n+]([O-])c1ccccc1[n+]2[O-]`, the IC50 in test [2] amounted to 125 nM; in test [3], 250 nM; in test [1] it was 125 nM.

As for `CCOCOc1cc(O)c2c(c1)[n+]([O-])c1ccccc1[n+]2[O-]`, the IC50 is 4 nM in test [2], 31.2 nM in test [3] and 62.5 nM in test [1].

As to `COc1cc(OC)c2c(c1)[n+]([O-])c1ccccc1[n+]2[O-]`, the IC50 in test [2], in test [3] and in test [1] was 125 nM in each case.

For `COCOc1cc(O)c2c(c1)[n+]([O-])c1ccccc1[n+]2[O-]`, the IC50 in test [2], in test [3] and in test [1] was 125 nM each time.
